Bioassay records as filed in PubChem BioAssay.
Apaf1 inhib: human Apaf-1 inhibition | O14727 | reconstituted apoptosome caspase-3 activity, DEVD-Rh110 fluorescence | inhibition, % at 20 µM | 330,000 tested, 0.71% active; active = inhibition of at least 40% at 20 µM;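 note: plate controls were DMSO wells for no effect and DEVD-CHO caspase inhibitor wells for full effect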
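Material: reconstituted apoptosome with Apaf-1, cytochrome c, caspase-9, procaspase-3, dATP / Buffer or medium: pH 7.5 Hepes buffer with CHAPS, BSA, DTT / Also added: cytochrome c with DEVD-Rh110 / Schedule: compound with Apaf-1, dATP, procaspase-3 30 min, then 50 min reaction, room temperature / Technique: rhodamine 110 fluorescence at Ex 480/Em 540 nm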
SENP7 inh: inhibitors of human SENP7 protease; Q9BQF6; recombinant SENP7, Z-RLRGG-aminoluciferin luminescence, 40 min; inhibition, % at 5 µM; 330,000 tested, 1.5% active;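 active = inhibition above about 50% at the single test dose, limit read from the data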;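 note: plate controls were DMSO with enzyme for no effect and no enzyme buffer wells for full effect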
Target sequence (Q9BQF6 706-1050 limits assumed): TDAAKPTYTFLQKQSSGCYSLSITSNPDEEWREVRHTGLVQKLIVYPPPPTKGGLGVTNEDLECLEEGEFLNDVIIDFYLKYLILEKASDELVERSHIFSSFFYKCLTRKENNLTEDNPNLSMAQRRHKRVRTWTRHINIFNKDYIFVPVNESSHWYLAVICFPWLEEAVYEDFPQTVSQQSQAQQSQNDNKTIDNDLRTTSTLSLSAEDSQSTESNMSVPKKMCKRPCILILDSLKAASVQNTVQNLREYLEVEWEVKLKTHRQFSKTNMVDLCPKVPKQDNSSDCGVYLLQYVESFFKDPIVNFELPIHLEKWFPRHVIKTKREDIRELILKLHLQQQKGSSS
SENP6 inh: inhibitors of human SENP6 protease | inhibition, % at 10 µM | 330,000 tested, 1.8% active | AID 2599 | Recombinant SENP6 catalytic domain, aminoluciferin luminescence;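 active = inhibition above about 50% at the single tested dose, limit read from the data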;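 note: plate controls were DMSO wells with enzyme for no effect and DMSO wells lacking enzyme for full effect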
SENP8 block-1: blocks the human protease SENP8 | AID 2540 | purified SENP8, Z-RLRGG-aminoluciferin cleavage, luminescence | 330,000 tested, 1.2% active | inhibition, % at 10 µM; in the data active = inhibition above about 50%
SENP8 block-2: inhibitors of human SENP8 protease; Q96LD8; recombinant SENP8, Nedd8 substrate fluorescence; inhibition, % at 20 µM; 360,000 tested, 0.64% active; AID 602440; in the data active = inhibition mostly above about 40%, no sharp cut-off; inactive = mostly below about 27%
UBC13 inh: human UBC13 polyubiquitination inhibition; UBC13 polyubiquitin chain formation, TR-FRET; P61088; 330,000 tested, 0.47% active; inhibition, % at 20 µM; in the data active = inhibition above about 45%, passing the limit was not always enough
Target sequence (P61088 whole entry, looked up): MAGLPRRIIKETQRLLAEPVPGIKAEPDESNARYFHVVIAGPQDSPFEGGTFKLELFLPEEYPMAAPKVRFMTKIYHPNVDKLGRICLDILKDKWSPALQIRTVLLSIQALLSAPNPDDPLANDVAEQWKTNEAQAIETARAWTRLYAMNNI
SENP8 conf: human SENP8 inhibition, confirmed; shares compounds with SENP7 inh; Recombinant SENP8, Z-RLRGG-aminoluciferin luminescence, 60 min; inhibition, % at 12.5 µM; 6,200 tested, 40% active; AID 488912;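 active = mean inhibition across replicates above about 50%, limit read from the data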
SENP6 confirm: human SENP6 inhibition, confirmed. shares compounds with SENP7 inh. recombinant SENP6, Z-RLRGG-aminoluciferin luminescence. inhibition, % at 12.5 µM. 6,200 tested, 58% active. AID 488915
SENP7 conf: confirmation of human SENP7 protease inhibitors. inhibition, % at 12.5 µM. AID 488917. 6,200 tested, 69% active. shares compounds with SENP7 inh. recombinant SENP7, Z-RLRGG-aminoluciferin luminescence, 40 min
Casp3 select: selectivity test for SENP inhibitors: human caspase-3 inhibition. shares compounds with SENP7 inh. purified caspase-3, Z-DEVD-aminoluciferin luminescence, 60 min. inhibition, % at 12.5 µM. 6,200 tested, 60% active;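 active = mean inhibition above about 50%, limit read from the data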;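 note: plate controls were enzyme with DMSO for no effect and wells without caspase-3 for full effect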
SENP luc ctr: interferes with luciferase luminescence in SENP counter-screen; shares compounds with SENP7 inh; Pre-incubated SENP8/Z-RLRGG-aminoluciferin, luciferase luminescence interference; inhibition, % at 12.5 µM; 6,200 tested, 39% active; AID 488919;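 active = mean inhibition above about 50% when retested at one dose, limit read from the data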;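 note: plate controls were DMSO wells with completed reaction for no effect and substrate without enzyme for full effect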
Active calls of the source: *; . = no result shown. Most compounds without a hit are left out; they make up all but 3% or so of the library.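 Rule for the calls, unless noted: active = mean inhibition above about 50% in the one-dose retest (limit read from the data); inactive = the rest.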

SMILES	Apaf1 inhib	SENP7 inh	SENP6 inh	SENP8 block-1	SENP8 block-2	UBC13 inh	SENP8 conf	SENP6 confirm	SENP7 conf	Casp3 select	SENP luc ctr
CC(C)(C)n1nnnc1C(c1cc2ccccc2o1)N1CCN(C(=O)OCc2ccccc2)CC1 (stereo not given)	.	.	.	.	18	.	.	.	.	.	.
O=C(Nc1cccs1)Nc1ccc(Br)cc1F	5	13	64*	11	4	9	22	22	61*	23	22
O=C(O)c1ccc(/C=N\Nc2ccc(S(=O)(=O)N3CCOCC3)cc2[N+](=O)[O-])cc1	-20	-4	-9	-3	30	-76	.	.	.	.	.
Fc1ccccc1/C=C/c1ccc2ccccc2n1	16	100*	11	96*	-89	7	100*	101*	104*	99*	99*
CCC(C)c1ccc(NC(=O)c2cccs2)cc1 (stereo not given)	16	84*	90*	87*	13	-9	92*	93*	99*	76*	82*
COc1ccc(S(=O)(=O)NC(C)c2ccc3c(c2)OCCO3)cc1 (stereo not given)	.	.	.	.	4	.	.	.	.	.	.
Clc1ccc2nc(-c3ccccc3)cn2c1	-2	97*	95*	92*	-147	12	4	86*	99*	91*	33
Fc1ccc2nc(Nc3nc4cc5c(cc4s3)OCCO5)sc2c1	5	35	71*	52*	-431	-11	-6	17	19	7	-2
C#CCOCCOCCOCCNc1nc(N2CCN(C(=O)Cn3cc(CCO)nn3)CC2)nc(N2CCN(C(=O)[C@H]([C@@H](C)O)n3cc(CCCCN)nn3)CC2)n1	-28	5	-10	3	3	5	.	.	.	.	.
COc1ccc(/C=N/NC(=O)c2[nH]ncc2Br)c(OC)c1	-16	87*	82*	75*	-28	5	80*	81*	97*	93*	9
CC(C)CNC(=S)NNC(=O)c1csc2c1CCCC2	6	50*	12	11	8	-7	1	2	-4	-2	-2
COC(=O)c1ccnc(SCC(=O)c2ccccc2)c1	2	70*	74*	53*	2	2	60*	55*	82*	74*	64*
CC(=O)Nc1ccc(C(=O)N2CCCC(c3cc(C(=O)NCc4ccc(F)cc4)no3)C2)cc1 (stereo not given)	.	.	.	.	18	.	.	.	.	.	.
Cc1cc2sc(NC(=O)c3ccco3)nc2cc1Cl	-7	71*	28	9	-123	-3	10	10	6	29	7
CCC(C)NC(=O)c1cc2cc3ccc(OC)cc3nc2s1 (stereo not given)	11	60*	-7	36	-313	36	37	61*	87*	72*	37
COC(=O)CCC(=O)N1CN2CN(C(=O)CCC(=O)OC)CC([N+](=O)[O-])(C2)C1	-152	8	95*	0	19	4	-26	-21	-11	-11	-8
COc1ccc2cc(-c3cccnc3)ncc2c1	4	58*	53*	40	-154	-19	38	38	81*	73*	62*
COc1cc(CNc2ncnc3c2ncn3[C@H]2CN(CCc3ccccc3)C[C@@H](CO)O2)cc(OC)c1OC	.	.	.	.	1	.	.	.	.	.	.
Cc1ccc(C2(C)NC(=O)N(CC(=O)Nc3ccc(-c4nc5ccc(C)cc5s4)cc3)C2=O)cc1 (stereo not given)	-2	14	8	24	-418	2	.	.	.	.	.
O=c1c2ccccc2cnn1-c1nc2ccccc2[nH]1	.	.	.	.	-372	.	.	.	.	.	.
O=C(Nc1ccc2c(c1)OCO2)C1Cc2c(-c3ccccc3Oc3ccccc3)ccnc2O1 (stereo not given)	.	.	.	.	21	.	.	.	.	.	.
Cc1cccc(-c2cc3nc4c(c(NCc5ccco5)n3n2)CCCC4)c1	18	44	88*	81*	-267	4	17	12	15	24	26
CCOc1cc(/C=C2\N=C(SCC)SC2=O)cc([N+](=O)[O-])c1OC(C)=O	15	3	26	27	36	-105	.	.	.	.	.
O=C(Nc1cccc([N+](=O)[O-])c1)c1ccc2ccccc2c1O	17	92*	90*	92*	5	-8	-4	30	28	27	0
O=C(Nc1ncc([N+](=O)[O-])s1)c1ccco1	9	92*	92*	91*	16	-14	93*	93*	102*	98*	66*
SMILES	Apaf1 inhib	SENP7 inh	SENP6 inh	SENP8 block-1	SENP8 block-2	UBC13 inh	SENP8 conf	SENP6 confirm	SENP7 conf	Casp3 select	SENP luc ctr
COc1ccc(NC(=O)C2(C)Cc3c(-c4cccc(C(F)(F)F)c4)ccnc3O2)cc1OC (stereo not given)	.	.	.	.	12	.	.	.	.	.	.
CCc1ccc(-c2nc(-c3ccncc3)no2)cc1	4	90*	87*	80*	26	1	84*	88*	97*	80*	67*
CC(/C=N/NC(=O)c1cccc(F)c1)=C\c1ccccc1	18	79*	83*	67*	-3	-4	76*	78*	95*	82*	71*
Cc1cc(C(=O)Nn2cnnc2)ccc1[N+](=O)[O-]	-10	78*	81*	72*	17	1	69*	65*	92*	93*	76*
O=C(/C=C/c1ccccc1)Nc1cccnc1Cl	12	-1	74*	66*	19	-7	69*	60*	90*	84*	73*
COC(=O)[C@]12C(=O)NC[C@H](CN1c1ccc(Cl)c(C)c1)N2C	4	100*	-9	6	21	19	-30	-18	-11	-12	-9
COc1ccc(N=Nc2ccc3ccccc3c2)c(O)c1	11	98*	98*	19	27	-27	43	40	26	41	-1
O=C(c1ccc(-c2nc3ccccc3s2)o1)N1CCN(c2ccccc2O)CC1	20	-3	8	-3	-105	0	.	.	.	.	.
Cn1c(/C=C/c2ccccc2)nc2ccccc21	2	99*	99*	97*	-409	14	99*	100*	103*	99*	98*
COc1cc(SC)ccc1C(=O)Nc1ccccn1	2	44	47	18	14	8	.	.	.	.	.
Cc1ccc(OCc2ccc(C(=O)O)o2)cc1C	11	82*	88*	84*	26	0	4	93*	101*	41	93*
Cc1ccc(N2NC(=O)/C(=C/c3ccc(-c4ccc(Cl)c(C(=O)O)c4)o3)C2=O)cc1	9	-2	-6	2	-30	-22	.	.	.	.	.
COC(=O)c1ccc(NC(=O)Nc2ccc(F)cc2)cc1	-5	49	68*	46	6	2	42	42	80*	48	62*
